Here are results for 14 molecules from article PMC9165588 (European journal of medicinal chemistry, 2022).

Assay [1] has as its target T1, LSD1 (Homo sapiens, UniProt O60341). Conditions: read-out: IC50 against LSD1; cited from earlier work.
The target of assay [2] is T2, binding between p300 HAT and histone H4 (Homo sapiens, UniProt Q09472).
T2 sequence (Q09472 1195-1673): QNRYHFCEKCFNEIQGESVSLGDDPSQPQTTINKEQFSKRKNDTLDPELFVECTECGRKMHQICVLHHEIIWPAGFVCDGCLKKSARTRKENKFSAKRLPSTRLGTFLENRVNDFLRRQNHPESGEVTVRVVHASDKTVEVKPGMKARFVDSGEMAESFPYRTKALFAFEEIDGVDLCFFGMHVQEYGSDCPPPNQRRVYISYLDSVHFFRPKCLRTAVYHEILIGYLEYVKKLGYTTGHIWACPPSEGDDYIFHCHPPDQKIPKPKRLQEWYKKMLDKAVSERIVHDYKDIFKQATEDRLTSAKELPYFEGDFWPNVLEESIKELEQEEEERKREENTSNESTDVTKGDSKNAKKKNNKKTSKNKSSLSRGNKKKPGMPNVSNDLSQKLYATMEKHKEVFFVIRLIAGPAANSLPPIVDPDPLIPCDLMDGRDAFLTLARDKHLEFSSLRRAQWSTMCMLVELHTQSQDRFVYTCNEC
Description: ALPHA assay of p300 HAT-histone H4 peptide binding.

Another assay deals with Kasumi-1 leukemia cells. Description: Western blot of cellular histone H3 lysine acetylation. The class given is cell-based, human. The conditions noted are these: Kasumi-1 cells, 12h, 5 and 10 μM. In outline: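 Kasumi-1 cells (10⁶ per well) were exposed to test compound at various concentrations for 12 h. Total histones were extracted with a kit, and 2 μg protein was resolved by SDS-PAGE and transferred to PVDF. Blots were probed with antibodies to H3K9Ac, H3K18Ac, H3K27Ac and total H3, then an anti-rabbit IgG secondary.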

Assay [3] addresses T3, HAT domain (1195-1673) of human p300 (Homo sapiens, UniProt Q09472).
T3 sequence (Q09472 1195-1673): T2 sequence (Q09472 1195-1673)
Description: p300 HAT inhibition assay. Type of assay: biochemical. Conditions: for inhibitory activity against p300 HAT (in words): initial screen at 10 μM; for inhibition at 10 µM: read-out: inhibition of p300 HAT at 10 μM.

The target in a further assay is PCAF (Homo sapiens, UniProt Q92831). Description: PCAF HAT inhibition assay. The class given is biochemical. In outline: (§1)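 Radiometric acetyltransfer assay. HAT enzyme (10 nM) was preincubated with test compound for 10 min at 25 °C in 50 mM phosphate buffer, pH 7.0, with 0.01% Brij-35. After 30 min at 25 °C, stopped with 6 N formic acid. Spotted on P81 paper, washed 3× in 50 mM NaHCO₃, scintillation counted.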
PCAF, sequence (Q92831 whole entry): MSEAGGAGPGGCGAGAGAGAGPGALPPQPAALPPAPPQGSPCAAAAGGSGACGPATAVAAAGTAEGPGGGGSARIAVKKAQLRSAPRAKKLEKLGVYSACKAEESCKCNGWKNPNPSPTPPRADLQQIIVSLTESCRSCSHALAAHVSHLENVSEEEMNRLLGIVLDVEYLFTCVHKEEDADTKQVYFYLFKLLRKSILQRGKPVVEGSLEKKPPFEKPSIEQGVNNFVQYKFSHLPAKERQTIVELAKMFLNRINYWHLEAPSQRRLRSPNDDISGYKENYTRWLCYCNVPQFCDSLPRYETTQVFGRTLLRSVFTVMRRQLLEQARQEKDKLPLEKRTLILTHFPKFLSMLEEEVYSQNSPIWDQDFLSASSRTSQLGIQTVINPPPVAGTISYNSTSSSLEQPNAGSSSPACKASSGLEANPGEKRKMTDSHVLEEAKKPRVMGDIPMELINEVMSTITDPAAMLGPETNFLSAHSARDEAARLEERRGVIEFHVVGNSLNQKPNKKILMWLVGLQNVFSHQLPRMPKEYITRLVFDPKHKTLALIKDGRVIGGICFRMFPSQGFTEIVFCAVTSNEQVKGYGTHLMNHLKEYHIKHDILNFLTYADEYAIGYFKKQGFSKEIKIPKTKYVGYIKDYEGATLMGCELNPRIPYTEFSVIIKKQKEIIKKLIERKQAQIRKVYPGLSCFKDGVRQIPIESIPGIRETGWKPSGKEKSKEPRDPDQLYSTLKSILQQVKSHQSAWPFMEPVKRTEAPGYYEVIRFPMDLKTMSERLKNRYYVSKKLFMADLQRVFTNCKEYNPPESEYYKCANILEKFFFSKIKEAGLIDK

The next assay deals with Myst3 (Homo sapiens, UniProt Q92794). Description: Myst3 HAT inhibition assay. The class given is biochemical. Put shortly: as §1
Myst3, sequence (Q92794 whole entry): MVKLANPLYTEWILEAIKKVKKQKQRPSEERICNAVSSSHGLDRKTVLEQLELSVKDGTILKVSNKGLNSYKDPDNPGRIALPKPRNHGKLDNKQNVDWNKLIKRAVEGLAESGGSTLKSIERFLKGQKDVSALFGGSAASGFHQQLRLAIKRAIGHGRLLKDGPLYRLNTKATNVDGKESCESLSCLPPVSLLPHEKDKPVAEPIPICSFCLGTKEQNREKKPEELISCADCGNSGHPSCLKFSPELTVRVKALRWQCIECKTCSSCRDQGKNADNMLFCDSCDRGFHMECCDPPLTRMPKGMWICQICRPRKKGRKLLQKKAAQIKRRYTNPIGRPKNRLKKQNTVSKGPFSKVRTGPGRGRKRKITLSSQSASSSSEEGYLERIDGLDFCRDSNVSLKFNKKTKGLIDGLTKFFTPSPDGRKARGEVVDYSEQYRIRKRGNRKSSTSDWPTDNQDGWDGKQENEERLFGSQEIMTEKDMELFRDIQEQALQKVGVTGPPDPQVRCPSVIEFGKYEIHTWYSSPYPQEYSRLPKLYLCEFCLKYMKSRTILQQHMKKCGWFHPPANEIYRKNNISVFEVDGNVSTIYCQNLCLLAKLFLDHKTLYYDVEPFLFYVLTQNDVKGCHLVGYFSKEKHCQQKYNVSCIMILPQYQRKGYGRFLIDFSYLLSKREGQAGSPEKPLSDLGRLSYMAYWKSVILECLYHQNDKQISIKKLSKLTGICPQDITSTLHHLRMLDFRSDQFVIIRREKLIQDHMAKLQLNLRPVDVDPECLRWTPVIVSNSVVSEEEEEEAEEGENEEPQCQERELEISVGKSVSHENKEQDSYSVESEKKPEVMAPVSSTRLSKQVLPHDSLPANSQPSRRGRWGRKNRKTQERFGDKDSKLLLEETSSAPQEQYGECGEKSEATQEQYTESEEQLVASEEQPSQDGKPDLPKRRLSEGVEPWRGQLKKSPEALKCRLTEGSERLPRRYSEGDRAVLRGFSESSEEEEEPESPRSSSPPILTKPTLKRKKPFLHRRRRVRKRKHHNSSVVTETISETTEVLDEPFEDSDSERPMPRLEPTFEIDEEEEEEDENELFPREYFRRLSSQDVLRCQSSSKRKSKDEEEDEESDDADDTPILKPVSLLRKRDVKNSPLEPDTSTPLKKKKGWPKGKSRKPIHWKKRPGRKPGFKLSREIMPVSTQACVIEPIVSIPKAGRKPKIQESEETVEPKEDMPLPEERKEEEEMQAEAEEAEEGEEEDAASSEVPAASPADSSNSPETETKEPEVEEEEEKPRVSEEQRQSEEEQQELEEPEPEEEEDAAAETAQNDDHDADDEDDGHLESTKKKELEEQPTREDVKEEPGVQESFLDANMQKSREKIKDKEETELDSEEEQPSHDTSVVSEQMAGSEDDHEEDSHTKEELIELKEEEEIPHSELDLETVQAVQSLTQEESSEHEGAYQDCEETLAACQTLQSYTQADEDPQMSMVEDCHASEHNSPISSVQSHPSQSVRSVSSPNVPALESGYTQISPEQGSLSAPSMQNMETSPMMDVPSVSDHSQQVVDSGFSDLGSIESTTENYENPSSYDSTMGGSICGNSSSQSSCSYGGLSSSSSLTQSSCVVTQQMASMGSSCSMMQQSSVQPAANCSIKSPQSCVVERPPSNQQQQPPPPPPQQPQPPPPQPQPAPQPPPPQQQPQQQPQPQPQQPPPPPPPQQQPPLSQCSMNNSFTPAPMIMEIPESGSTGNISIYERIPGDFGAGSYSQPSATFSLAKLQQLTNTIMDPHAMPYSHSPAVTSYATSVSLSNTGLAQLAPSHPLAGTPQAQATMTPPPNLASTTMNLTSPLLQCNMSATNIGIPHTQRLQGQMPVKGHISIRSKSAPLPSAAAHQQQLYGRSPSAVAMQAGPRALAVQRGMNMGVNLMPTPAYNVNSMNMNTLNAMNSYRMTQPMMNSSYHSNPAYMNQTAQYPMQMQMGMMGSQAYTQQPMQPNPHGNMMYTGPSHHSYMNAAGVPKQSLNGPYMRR
In assay [4] the target is T1, LSD1. Description: LSD1 inhibition. The class given is biochemical.
The subject of the next assay is MCF-7. The conditions noted are these: read-out: Antiproliferative activity EC50; cited from earlier work.
Another assay relates to PANC-1. The conditions noted are these: read-out: Antiproliferative activity EC50; cited from earlier work.
In another assay the test system is MDA-PANC-28. The conditions noted are these: read-out: Antiproliferative activity EC50; cited from earlier work.

“Also recorded” adds a separate entry of the source. Counter-ions that a name gives are not always drawn. Where only a bound is given, the exact number is not on record here.

The term IC50 denotes the concentration at which inhibition is half-maximal. Consider `c1ccc(-c2cc(OCC3CCNCC3)cnc2-c2ccccc2)cc1` [Compound 1, 5,6-diphenyl-3-(piperidin-4-ylmethoxy)pyridine], for which the concentration for half-maximal inhibition (IC50) on LSD1 [1] was greater than 100 µM.

As for `Cc1ccc(-c2ncc(OCC3CCNCC3)cc2-c2ccc(CO)cc2)cc1` [Compound 2], at LSD1 [1], the half-inhibitory concentration (IC50) was greater than 100 µM.

As for `Brc1ccc(-c2ncc(OCC3CCNCC3)nc2-c2ccc(Br)cc2)cc1` [Compound 3], the “effect on p300 HAT-histone H4 binding (in words)” value (from here on “effect”) in [2] is recorded as “can dose-dependently disrupt the binding”. On LSD1 [1], the IC50 was 52.4 µM.

For `NCCCOc1cnc(-c2ccc(Br)cc2)c(-c2ccc(Br)cc2)n1` [Compound 6, 3-((5,6-bis(4-bromophenyl)pyrazin-2-yl)oxy)propan-1-amine hydrochloride], the “effect” value in assay [2] is “not significantly inhibited”. Further, the “disruption of p300 HAT-histone H4 binding at 100 μM (in words)” value in assay [2] (100 μM) is “did not significantly disrupt the binding”. Besides, in the assay on Kasumi-1 leukemia cells, the “acetylation of H3K9 in cells” value is recorded as “did not significantly reduce”, the “acetylation of H3K18 in cells” value is “did not significantly reduce” and the “acetylation of H3K27 in cells” value was “did not significantly reduce”.

For `NCCOc1cnc(-c2ccc(Br)cc2)c(-c2ccc(Br)cc2)n1` [Compound 8, 2-((5,6-bis(4-bromophenyl)pyrazin-2-yl)oxy)ethan-1-amine hydrochloride], the “inhibitory activity against p300 HAT (in words)” value (“inhibitory activity” below) in assay [3] is on record as “weak inhibitors”.

As for `CNCCOc1cnc(-c2ccc(Br)cc2)c(-c2ccc(Br)cc2)n1` [Compound 9, 2-((5,6-bis(4-bromophenyl)pyrazin-2-yl)oxy)-N-methylethan-1-amine hydrochloride], in assay [3], the “inhibitory activity” value was “weak inhibitors”.

As for `CC(=O)NCCOc1cnc(-c2ccc(Br)cc2)c(-c2ccc(Br)cc2)n1` [Compound 10, N-(2-((5,6-bis(4-bromophenyl)pyrazin-2-yl)oxy)ethyl)acetamide hydrochloride], the “inhibitory activity” value in [3] was “inactive”.

On to `N#Cc1ccc(-c2nc(OCC3CCNCC3)cnc2-c2ccc(Br)cc2)cc1` [Compound 22], for which, in assay [3], the “inhibitory activity” value was “failed to improve the inhibitory activity”.

Regarding `N#Cc1ccc(-c2ncc(OCC3CCNCC3)nc2-c2ccc(Br)cc2)cc1` [Compound 23], the “inhibitory activity” value in assay [3] is listed as “failed to improve the inhibitory activity”.

Consider `NCc1ccc(-c2ncc(OCC3CCNCC3)nc2-c2ccc(CN)cc2)cc1` [Compound 27, ((5-(Piperidin-4-ylmethoxy)pyrazine-2,3-diyl)bis(4,1-phenylene))dimethanamine Hydrochloride], for which, in assay [3] (relative to compound 3), the “activity enhancement against p300 HAT compared to compound 3” value is on record as ~ 2 fold. In addition, in the assay with Kasumi-1 leukemia cells, the “acetylation of H3K9 in cells” value is recorded as “dose-dependently inhibit”, the “acetylation of H3K18 in cells” value was “not significantly affected” and the “acetylation of H3K27 in cells” value was “dose-dependently inhibit”.

With `c1cc(-c2ccc(-c3ncc(OCC4CCNCC4)nc3-c3ccc(-c4ccoc4)cc3)cc2)co1` [Compound 29, 2,3-bis(4-(Furan-3-yl)phenyl)-5-(piperidin-4-ylmethoxy)pyrazine hydrochloride], the “mode of inhibition against cofactor Ac-CoA” value in assay [3] (IC50 versus Ac-CoA 1 - 50 μM) was “likely non-competitive against the enzyme cofactor Ac-CoA”. Also, the “mode of inhibition against substrate histone” value in assay [3] (IC50 versus histone peptide 2 - 100 μM) was “competitive against the substrate histone”. Besides, the “more activity against p300 HAT than initial lead compound 3” value in assay [3] (relative to compound 3) is greater than 4 ×. Also, at PCAF, the “inhibition of PCAF activity at 100 μM (in words)” value was “did not significantly inhibit”. For the same molecule, the “inhibition of Myst3 activity at 100 μM (in words)” value on Myst3 is “did not significantly inhibit”. In addition, the “inhibition of LSD1 activity at 100 μM (in words)” value against LSD1 [4] is “did not significantly inhibit”. In addition, the “effect” value in [2] is listed as “can dose-dependently disrupt the binding”. In the assay with Kasumi-1 leukemia cells, the “acetylation of H3K9 in cells” value is reported as “almost depleted”, the “acetylation of H3K18 in cells” value is “significantly inhibited” and the “acetylation of H3K27 in cells” value is “almost depleted”.

A word on the inhibition: it is the share of the control response that was lost under treatment. For the molecule `c1ccc(-c2ccc(-c3ncc(OCC4CCNCC4)nc3-c3ccc(-c4ccccn4)cc3)cc2)nc1` [Compound 30, 5-(Piperidin-4-ylmethoxy)-2,3-bis(4-(pyridin-2-yl)phenyl)pyrazine hydrochloride], the inhibition at 10 µM in [3] lay in the range of 37 to 39%.

As for `c1cc(-c2ccc(-c3ncc(OCC4CCNCC4)nc3-c3ccc(-c4ccncc4)cc3)cc2)ccn1` [Compound 31, 5-(Piperidin-4-ylmethoxy)-2,3-bis(4-(pyridin-4-yl)phenyl)pyrazine hydrochloride], in [3], the inhibition at 10 µM was in the range of 37 to 39%.

As usually defined, the EC50 is the midpoint of the concentration-response curve. Turning to `CNC(=O)Nc1ccc2c(c1)CC[C@@]21OC(=O)N(CC(=O)N(Cc2ccc(F)cc2)[C@@H](C)C(F)(F)F)C1=O` [Compound A-485], the “effect” value in assay [2] is reported as “not significantly inhibited; also recorded: did not affect the p300 HAT-histone H4 interaction”. Moreover, the concentration giving a half-maximal response (EC50) in the assay with MCF-7, in the assay with PANC-1 and in the assay with MDA-PANC-28 was greater than 30 µM in each case.
